Experimental data as given in paper PMC7616937 (Chemical communications (Cambridge, England), 2019).
Peptide text beside a SMILES is read from it.

Tests used:
[1] = Kinetics of fiber formation by TEM imaging; format: physicochemical; conditions: Fig. 2a, b
[2] = Kinetics of fibrillation by Thioflavin T; format: physicochemical; conditions: Fig. 3g
Summary of the method: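 Peptide fibrillation was tracked by Thioflavin T fluorescence, either with peptide alone or with lipid vesicles mimicking mammalian plasma membranes. The vesicles were made of 1,2-dioleoyl-sn-glycero-3-phosphocholine (DOPC), cholesterol and sphingomyelin.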

neuronal dysfunction = conditions: observation from the literature, no reference printed at b17; compare b4, ref 7a; cited from earlier work

ThT fluorescence during kinetic measurement ([2]; peptide only, without lipid vesicles, followed for 96 hours) | effect of addition of lipid vesicles on ThT fluorescence / fibrillation ([2]; with DOPC/Chol/Sph lipid vesicles) | Compound | time to mature fibers / completion of self-assembly [1] | toxicity (neuronal dysfunction)
dramatic increase in fluorescence | inhibition of the fibrillation process | CC(=O)N[C@@H](CCCCN)C(=O)N[C@@H](CC(C)C)C(=O)N[C@H](C(=O)N[C@@H](Cc1ccccc1)C(=O)N[C@@H](Cc1ccccc1)C(=O)N[C@@H](C)C(=O)N[C@@H](CCC(=O)O)C(N)=O)C(C)C [Aβ(16-22), Ac-KLVFFAE-NH2] (Ac-KLVFFAE-NH2) | four to seven days | –
– | – | Aβ(1-42): full length Aβ peptide | – | high toxicity
